Laboratory results from publication PMC6595297 (British Journal of Clinical Pharmacology, 2019).

Key:
[1] = test system: multidrug resistance protein 1 (MDR1)/P‐glycoprotein (P‐gp); conditions: in vitro, ref data on file; cited from earlier work
[2] = Phase I DDI study: pevonedistat plasma PK alone and with itraconazole; type: in vivo, human; conditions: for AUC(0-t) / AUC(0-inf) / Cmax / clearance / half-life: human, plasma; for AUC(0-t): AUClast; for Cmax: C max; for clearance: CL; for half-life: t 1/2, mean (standard deviation)
In short: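 Single IV pevonedistat given on day 1 alone and on day 8 with the CYP3A inhibitor. K2EDTA plasma was sampled within 1 h predose, at end of infusion, and at 0.5, 1, 2, 3, 4, 8, 12, 24, 48 and 72 h postdose. Samples were assayed by two GLP-validated LC–MS/MS methods (0.0500–25.0 and 1.00–500 ng mL−1). Noncompartmental PK was used. Day 8/day 1 geometric mean ratios with 90% CIs came from ANOVA (subject random), back-transformed.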

[3] = preliminary data, cancer patients, ref data on file; cited from earlier work
[4] = Pevonedistat 8 mg m^−2, + itraconazole (day 8) vs alone (day 1), n = 13
[5] = Pevonedistat 15 mg m^−2, + itraconazole (day 8) vs alone (day 1), n = 6
[6] = Pevonedistat 20 mg m^−2, + itraconazole (day 8) vs alone (day 1), n = 14
[7] = dose‐normalized PK, 8–20 mg m^−2 pooled, + itraconazole vs alone, n = 33
[8] = intravenous, 8 mg, geometric LS mean reference condition (day 1), Pevonedistat 8 mg m^−2 alone, itraconazole cohort, n = 13
[9] = intravenous, 15 mg, geometric LS mean reference condition (day 1), Pevonedistat 15 mg m^−2 alone, itraconazole cohort, n = 6
[10] = intravenous, 20 mg, geometric LS mean reference condition (day 1), Pevonedistat 20 mg m^−2 alone, itraconazole cohort, n = 14
[11] = intravenous, geometric LS mean test condition (day 8), Pevonedistat 8 mg m^−2 + itraconazole, n = 13, value from n − 1 patients
[12] = intravenous, geometric LS mean test condition (day 8), Pevonedistat 15 mg m^−2 + itraconazole, n = 6
[13] = intravenous, geometric LS mean test condition (day 8), Pevonedistat 20 mg m^−2 + itraconazole, n = 14
[14] = iv, 8 mg, geometric mean (% CV), 8 mg m^−2 IV single dose, – itraconazole (day 1), n=13
[15] = iv, 20 mg, geometric mean (% CV), 20 mg m^−2 IV single dose, – itraconazole (day 1), n=14
[16] = integrated analysis, 8–20 mg m^−2, n = 33

In the case of NS(=O)(=O)OC[C@@H]1C[C@@H](n2ccc3c(N[C@H]4CCc5ccccc54)ncnc32)C[C@@H]1O [Pevonedistat], the “Substrate of MDR1/P‐gp” value [1] is listed as “substrate”, the “AUClast, geometric LS mean ratio (test/reference) (90% CI)” value [2, 4] is listed as 121.57 (110.92–133.24) % and the “AUC∞, geometric LS mean ratio (test/reference) (90% CI)” value [2, 4] is listed as 122.95 (112.13–134.82) %. The “C max, geometric LS mean ratio (test/reference) (90% CI)” value [2, 4] was 113.05 (85.35–149.74) %, the “AUClast, geometric LS mean ratio (test/reference) (90% CI)” value [2, 5] was 130.16 (106.99–158.35) % and the “AUC∞, geometric LS mean ratio (test/reference) (90% CI)” value [2, 5] was 132.70 (111.10–158.49) %. The “C max, geometric LS mean ratio (test/reference) (90% CI)” value [2, 5] was 159.55 (89.97–282.96) %, the “AUClast, geometric LS mean ratio (test/reference) (90% CI)” value [2, 6] was 101.36 (90.72–113.23) % and the “AUC∞, geometric LS mean ratio (test/reference) (90% CI)” value [2, 6] was 100.89 (91.14–111.68) %. For the same compound, the “C max, geometric LS mean ratio (test/reference) (90% CI)” value [2, 6] was 77.26 (55.19–108.17) %, the “Dose‐normalized AUClast, geometric LS mean ratio (test/reference) (90% CI)” value [2, 7] was 113.61 (105.65–122.18) % and the “Dose‐normalized AUC∞, geometric LS mean ratio (test/reference) (90% CI)” value [2, 7] was 114.24 (106.54–122.50) %. The “Dose‐normalized C max, geometric LS mean ratio (test/reference) (90% CI)” value [2, 7] was 102.41 (83.12–126.19) %, the AUC(0-t) [2, 8] was 459 ng·h/mL and the AUC(0-inf) [2, 8] was 465 ng·h/mL. For the same compound, the AUC(0-t) [2, 9] was 793 ng·h/mL, the AUC(0-inf) [2, 9] was 798 ng·h/mL and the AUC(0-t) [2, 10] was 1110 ng·h/mL. It also gave an AUC(0-inf) [2, 10] of 1120 ng·h/mL, an AUC(0-t) [2, 11] of 558 ng·h/mL and an AUC(0-t) ([2]; intravenous, geometric LS mean test condition (day 8), Pevonedistat 15 mg m^−2 + itraconazole, n = 6, value from n − 1 patients) of 1030 ng·h/mL. It also gave an AUC(0-t) ([2]; intravenous, geometric LS mean test condition (day 8), Pevonedistat 20 mg m^−2 + itraconazole, n = 14, value from n − 1 patients) of 1130 ng·h/mL, an AUC(0-inf) [2, 11] of 572 ng·h/mL and an AUC(0-inf) [2, 12] of 1060 ng·h/mL. It also gave an AUC(0-inf) [2, 13] of 1130 ng·h/mL, a Cmax ([2]; intravenous, geometric LS mean test condition (day 8), Pevonedistat 8 mg m^−2 + itraconazole, n = 13) of 66.8 ng/mL and a Cmax [2, 12] of 193 ng/mL. The Cmax [2, 13] was 137 ng/mL, the AUC(0-inf) [2, 14] was 465 ng·h/mL and the clearance [2, 14] was 487 mL/min. The half-life ([2]; iv, 8 mg, 8 mg m^−2 IV single dose, – itraconazole (day 1), n=13) was 10.8 h, the AUC(0-inf) ([2]; iv, 15 mg, geometric mean (% CV), 15 mg m^−2 IV single dose, – itraconazole (day 1), n=6) was 798 ng·h/mL and the half-life ([2]; iv, 15 mg, 15 mg m^−2 IV single dose, – itraconazole (day 1), n=6) was 9.8 h. It also gave an AUC(0-inf) [2, 15] of 1120 ng·h/mL, a clearance [2, 15] of 597 mL/min and a half-life ([2]; iv, 20 mg, 20 mg m^−2 IV single dose, – itraconazole (day 1), n=14) of 10 h. The half-life ([2]; iv, 8 mg m^−2 IV single dose, + itraconazole (day 8), n=13) was 13.5 h, the half-life ([2]; iv, 15 mg m^−2 IV single dose, + itraconazole (day 8), n=6) was 11 h and the half-life ([2]; iv, 20 mg m^−2 IV single dose, + itraconazole (day 8), n=14) was 10.8 h. For the same compound, the “Dose‐normalized AUC∞ geometric mean ratio, presence vs. absence of itraconazole” value [2, 16] was 1.14, the “Increase in geometric mean dose‐normalized AUC∞ with itraconazole” value [2, 16] was 14% and the “AUC∞ geometric mean ratio, presence vs. absence of itraconazole” value ([2]; pevonedistat 8 mg m^−2) was 1.23. The “Increase in pevonedistat plasma systemic exposure with concomitant itraconazole” value ([2]; pevonedistat 8 mg m^−2 single dose) was 23%, the “AUC∞ geometric mean ratio, presence vs. absence of itraconazole” value ([2]; pevonedistat 20 mg m^−2) was 1.01 and the “Administered dose accounted for by metabolites” value [3] was “approximately 80%”.
